For assay [1], the system named is Escherichia coli. The experiment in a line: Antibacterial activity against Escherichia coli O157:H7 ATCC 35150 after 18 to 22 hrs in presence of 1/4 times MIC colistin by broth microdilution method. It is filed as functional. For orientation: In broth dilution the organism is exposed to a series of concentrations in liquid medium.
In assay [2] the test system is Enterobacter cloacae. The experiment in a line: Antibacterial activity against Enterobacter cloacae BAA-1154 after 18 to 22 hrs in absence of colistin by broth microdilution method. It is filed as functional.
The test system of assay [3] is Klebsiella pneumoniae. Description: Antibacterial activity against Klebsiella pneumoniae BAA-1706 after 18 to 22 hrs in absence of colistin by broth microdilution method. It is filed as functional.
Assay [4] deals with Escherichia coli. Description: Antibacterial activity against Escherichia coli O157:H7 ATCC 35150 after 18 to 22 hrs in absence of colistin by broth microdilution method. It is filed as functional.
The test system of assay [5] is Acinetobacter baumannii. The experiment in a line: Antibacterial activity against Acinetobacter baumanii ATCC 19606 after 18 to 22 hrs in absence of colistin by broth microdilution method. Format: functional. The conditions noted are these: ATCC 19606 = CIP 70.34 = JCM 6841. Summed up:
(§1)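 Broth microdilution per CLSI guidelines. Gram-negatives grown in TSB. Each strain tested alone and again with colistin at ¼ × MIC to permeabilize the outer membrane. Plates incubated at 37 °C for 18–22 h. MIC read as the lowest concentration showing no visible growth.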

In assay [6] the test system is Enterobacter cloacae. Description: Antibacterial activity against Enterobacter cloacae BAA-1154 after 18 to 22 hrs in presence of 1/4 times MIC colistin by broth microdilution method. It is filed as functional. Summed up: as §1
Assay [7] deals with Pseudomonas aeruginosa. The experiment in a line: Antibacterial activity against Pseudomonas aeruginosa ATCC 15442 after 18 to 22 hrs in absence of colistin by broth microdilution method. Format: functional.
The subject of assay [8] is Pseudomonas aeruginosa. Description: Antibacterial activity against Pseudomonas aeruginosa ATCC 15442 after 18 to 22 hrs in presence of 1/4 times MIC colistin by broth microdilution method. It is filed as functional. Put shortly:
as §1

In assay [9] the test system is Acinetobacter baumannii. Description: Antibacterial activity against Acinetobacter baumanii ATCC 19606 after 18 to 22 hrs in presence of 1/4 times MIC colistin by broth microdilution method. It is filed as functional. The settings on record: ATCC 19606 = CIP 70.34 = JCM 6841. Put shortly: as §1
In assay [10] the test system is Klebsiella pneumoniae. The experiment in a line: Antibacterial activity against Klebsiella pneumoniae BAA-1706 after 18 to 22 hrs in presence of 1/4 times MIC colistin by broth microdilution method. It is filed as functional. Summed up: as §1
The subject of assay [11] is Bacillus subtilis. The experiment in a line: Antibacterial activity against Bacillus subtilis assessed as bending of cells at 5 times MIC after 2 hrs in presence of methylsulfonyl methane by phase contrast microscopic analysis. Format: functional. Put shortly:
(§2)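 B. subtilis grown in LB at 37 °C to OD600 ~0.2, then treated at 5 × MIC with MSM for osmotic stabilisation. At 2 h, stained with FM 4-64 (1 μg/mL), DAPI (1 μg/mL) and SYTOX Green (1 μg/mL). Imaged by deconvolution fluorescence and phase contrast microscopy.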

Assay [12] deals with Enterococcus faecium. The experiment in a line: Bactericidal activity against Vancomycin-resistant Enterococcus faecium clinical isolates after 18 to 22 hrs by broth microdilution method. It is filed as functional. Summed up:
(§3)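 MBC follows the broth microdilution MIC. 5 μL aliquots spotted onto TSA (E. faecalis) or BHI agar (E. faecium), incubated 37 °C for 18–22 h. MBC is the concentration giving >99% reduction in bacterial count. MBC50 is the value for 50% of isolates.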

The subject of assay [13] is Enterococcus faecalis. The experiment in a line: Antibacterial activity against vancomycin-resistant Enterococcus faecalis clinical isolates after 18 to 22 hrs by broth microdilution method. It is filed as functional. Put shortly:
(§4)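 CLSI broth microdilution against panels of enterococcal isolates. E. faecalis grown in TSB, E. faecium in BHI, 37 °C for 18–22 h. MIC is the lowest concentration without visible growth. MIC50 is the value inhibiting 50% of isolates in each group.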

In assay [14] the test system is Bacillus subtilis. Description: Antibacterial activity against Bacillus subtilis assessed as pool of membranes at 5 times MIC after 2 hrs in presence of methylsulfonyl methane by phase contrast microscopic analysis. It is filed as functional. Summed up: as §2
The subject of assay [15] is Enterococcus faecalis. The experiment in a line: Antibacterial activity against vancomycin-resistant Enterococcus faecalis HM-201 infected in Caenorhabditis elegans AU37 assessed as reduction in bacterial burden at 20 ug/ml after 18 hrs by CFU-based […] analysis relative to control. Format: functional. Put shortly: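 C. elegans AU37 adults infected on an E. faecalis HM-201 lawn for 2 h, washed in M9, 20–25 worms per well. Treated in triplicate with 20 μg/mL, with water as negative control. Worms washed, lysed with silicon carbide by vortexing, diluted serially and plated on TSA with 50 μg/mL gentamicin. CFU counted after 18 h at 37 °C and expressed as % reduction versus untreated worms.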

Assay [16] has as its system Bacillus subtilis. Description: Antibacterial activity against Bacillus subtilis assessed as misshapen cells at 5 times MIC after 2 hrs in presence of methylsulfonyl methane by phase contrast microscopic analysis. Format: functional. Summed up: as §2
The subject of assay [17] is Enterococcus faecium. The experiment in a line: Antibacterial activity against vancomycin-resistant Enterococcus faecium clinical isolates after 18 to 22 hrs by broth microdilution method. Format: functional. Put shortly:
as §4

The test system of assay [18] is Enterococcus faecalis. Description: Bactericidal activity against vancomycin-resistant Enterococcus faecalis clinical isolates after 18 to 22 hrs by broth microdilution method. It is filed as functional. Put shortly:
as §3

Assay [19] has as its system Enterococcus faecalis. Description: Antibacterial activity against Enterococcus faecalis clinical isolates after 18 to 22 hrs by broth microdilution method. It is filed as functional. Put shortly: as §4
The test system of assay [20] is Enterococcus faecalis. Description: Inhibition of UPPP-mediated peptidoglycan biosynthesis in Enterococcus faecalis NR-31975 assessed as accumulation of UDP-N-acetylmuramyl-pentapeptide at 10 times MIC after 30 mins by HPLC-MS analysis. Summed up:
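Pellets boiled 30 min. UDP-N-acetylmuramyl-pentapeptide measured by HPLC-TOF MS on a phenyl column, 5–20% acetonitrile/0.1% formic acid gradient, positive ESI.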

Assay [21] relates to Enterococcus faecium. Description: Antibacterial activity against Enterococcus faecium clinical isolates after 18 to 22 hrs by broth microdilution method. It is filed as functional. Put shortly:
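Enterococcus faecium grown in BHI. MIC by CLSI broth microdilution, 37 °C for 18–22 h. Lowest concentration with no visible growth taken as MIC, reported as MIC50 across the isolates.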

In assay [22] the test system is Escherichia coli. Description: Antibacterial activity against tolC deficient Escherichia coli assessed as formation of spheroplasts at 125 ug/ml after 30 mins in presence of sucrose by FM4-64/DAPI/SYTOX Green staining-based deconvolution microscopic analysis. It is filed as functional.
Assay [23] deals with Escherichia coli. The experiment in a line: Antibacterial activity against tolC deficient Escherichia coli assessed as formation of misshapen cells at 125 ug/ml after 30 mins in presence of sucrose by FM4-64/DAPI/SYTOX Green staining-based deconvolution microscopic analysis. It is filed as functional.
Assay [24] deals with Escherichia coli. The experiment in a line: Antibacterial activity against tolC deficient Escherichia coli assessed as cell lysis at 125 ug/ml after 2 hrs in presence of sucrose by FM4-64/DAPI/SYTOX Green staining-based deconvolution microscopic analysis. Format: functional.
Assay [25] relates to Bacillus subtilis. Description: Antibacterial activity against Bacillus subtilis assessed as cell shape defects at 1 times MIC after 2 hrs in presence of methylsulfonyl methane by phase contrast microscopic analysis. It is filed as functional. Put shortly:
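B. subtilis grown in LB at 37 °C to OD600 ~0.2 and treated, with or without MSM for osmotic stabilization, for 30 min or 2 h. Stained with FM 4-64 (1 μg/mL), DAPI (1 μg/mL) and SYTOX Green (1 μg/mL) to score permeability. Examined by deconvolution and phase-contrast microscopy.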

The nature of assay [26]: Induction of proton motive force collapse in Escherichia coli inverted membrane vesicle in presence of succinate/O2-driven PMF generation system by ACMA-based fluorescence assay. Format: functional, cell membranes. Summed up: (§5)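 E. coli inverted membrane vesicles (0.1 mg/mL membrane protein) with 2 μM ACMA and 0.5 mM ATP or succinate, in 10 mM HEPES-KOH, 5 mM MgSO4, 100 mM KCl, pH 7.5. Proton gradient followed by ACMA fluorescence (ex 410/em 480 nm). EC50 taken from dose-response curves. CCCP used as reference uncoupler.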

Assay [27] is described as follows: Induction of proton motive force collapse in Escherichia coli inverted membrane vesicle in presence of ATP-driven PMF generation system by ACMA-based fluorescence assay. Format: functional, cell membranes. Put shortly: as §5

≈ marks a conversion by molar mass, not a printed value. Calls of active or inactive are those of the source. Some results are limits rather than exact numbers.

In the case of `CC[C@H]1OC(=O)[C@H](C)[C@@H](O[C@H]2C[C@@](C)(OC)[C@@H](O)[C@H](C)O2)[C@H](C)[C@@H](O[C@@H]2O[C@H](C)C[C@H](N(C)C)[C@H]2O)[C@](C)(O)C[C@@H](C)C(=O)[C@H](C)[C@@H](O)[C@]1(C)O` [ERYTHROMYCIN], the minimum inhibitory concentration (MIC) in the assay with Escherichia coli [1] stood at 1 µg/mL; with Enterobacter cloacae [2], 128 µg/mL (≈ 174 µM); in the assay with Klebsiella pneumoniae [3], 128 µg/mL (≈ 174 µM); in the assay on Escherichia coli [4], 64 µg/mL (≈ 87.2 µM); in the assay with Acinetobacter baumannii [5], 8 µg/mL (≈ 10.9 µM); in the assay with Enterobacter cloacae [6], 1 µg/mL. In addition, the MIC worked out at 128 µg/mL (≈ 174 µM) in the assay on Pseudomonas aeruginosa [7], 1 µg/mL with Pseudomonas aeruginosa [8], 0.5 µg/mL with Acinetobacter baumannii [9] and 0.5 µg/mL in the assay with Klebsiella pneumoniae [10].

Turning to `CN[C@H](CC(C)C)C(=O)N[C@H]1C(=O)N[C@@H](CC(N)=O)C(=O)N[C@H]2C(=O)N[C@H]3C(=O)N[C@H](C(=O)N[C@H](C(=O)O)c4cc(O)cc(O)c4-c4cc3ccc4O)[C@H](O)c3ccc(c(Cl)c3)Oc3cc2cc(c3O[C@@H]2O[C@H](CO)[C@@H](O)[C@H](O)[C@H]2O[C@H]2C[C@](C)(N)[C@H](O)[C@H](C)O2)Oc2ccc(cc2Cl)[C@H]1O` [VANCOMYCIN], the result in the assay on Bacillus subtilis [11], with Bacillus subtilis [14] and in the assay with Bacillus subtilis [16] was Active. Also, the MBC50 in the assay on Enterococcus faecium [12] and against Enterococcus faecalis [18] was greater than 64 µg/mL in each case. Further, the MIC50 is greater than 64 µg/mL in the assay on Enterococcus faecalis [13], greater than 64 µg/mL against Enterococcus faecium [17], 1 µg/mL (≈ 0.69 µM) in the assay on Enterococcus faecalis [19] and 1 µg/mL (≈ 0.69 µM) against Enterococcus faecium [21]. Moreover, in the assay with Enterococcus faecalis [15], the result was inactive. Further, the inhibition result in the assay with Enterococcus faecalis [20] was “Active”.

Turning to `N[C@@H]1CONC1=O`, the outcome with Escherichia coli [22], with Escherichia coli [23], with Escherichia coli [24] and with Bacillus subtilis [25] was Active.

Consider `N#CC(C#N)=NNc1cccc(Cl)c1` [CARBONYL CYANIDE M-CHLOROPHENYLHYDRAZONE], for which the EC50 in [26] came out at 200 nM; in [27] it was 400 nM.

A word on the MIC: it is the smallest concentration in the dilution series that meets the test's criterion for growth inhibition. As a reminder, the MIC50 is the lowest concentration that inhibits either 50% of growth or 50% of the strains tested, depending on the study. A higher MIC50 goes with weaker potency. The EC50 is the concentration that produces a half-maximal response.

The values above are taken from ChEMBL document CHEMBL4028805, “Phenylthiazole Antibacterial Agents Targeting Cell Wall Synthesis Exhibit Potent Activity in Vitro and in Vivo against Vancomycin-Resistant Enterococci” (J Med Chem, 2017).
